Experiments:
Cynomolgus monkey [1] = experiment: Uptake in anesthetized cynomolgus monkey medulla after 35.0 mins; type: ADME, organism-based, Medulla of organ; settings: in vivo
Procedure, shortened: (§1)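 Baseline microPET scan (P4 scanner) of anesthetized cynomolgus monkeys after injection of the carbon-11 labelled nortropane tracer. Two baseline studies were run per tracer. Radioactivity was followed over time in regional brain time-activity curves.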

Cynomolgus monkey [2] = experiment: Uptake in anesthetized cynomolgus monkey cerebellum after 45.0 mins; type: ADME, organism-based; settings: in vivo, 0.75 h
Procedure, shortened: (§2)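 Baseline microPET (Concorde P4) regional brain time-activity curves in anesthetized cynomolgus monkey following injection of the [11C]-labelled tracer, with radioactivity followed over the scan.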

Cynomolgus monkey [3] = experiment: Uptake in anesthetized cynomolgus monkey medulla after 75.0 mins; type: ADME, organism-based, Medulla of organ; settings: in vivo, 1.25 h; procedure, shortened: as §1
Cynomolgus monkey [4] = experiment: Uptake in anesthetized cynomolgus monkey frontal after 75.0 mins; type: ADME, organism-based, Frontal cortex; settings: in vivo, 1.25 h; procedure, shortened: as §1
Cynomolgus monkey [5] = experiment: Uptake in anesthetized cynomolgus monkey thalamus after 105.0 mins; type: ADME, organism-based; settings: in vivo, 1.75 h
Procedure, shortened: (§3)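 Baseline microPET (Concorde P4) scan in anesthetized cynomolgus monkeys after injection of the carbon-11 labeled tracer, with no chase drug. Regional brain time-activity curves were followed over the scan. Tracer radiochemical purity and specific activity were determined by analytical HPLC at the time of injection.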

Cynomolgus monkey [6] = experiment: Uptake in anesthetized cynomolgus monkey cerebellum after 115.0 mins; type: ADME, organism-based; settings: in vivo; procedure, shortened: as §2
Cynomolgus monkey [7] = experiment: Uptake in anesthetized cynomolgus monkey cerebellum after 95.0 mins; type: ADME, organism-based; settings: in vivo; procedure, shortened: as §2
Cynomolgus monkey [8] = experiment: Uptake in anesthetized cynomolgus monkey cerebellum after 35.0 mins; type: ADME, organism-based, Macaca mulatta; settings: rhesus monkey, in vivo; procedure, shortened: as §2
Cynomolgus monkey [9] = experiment: Uptake in anesthetized cynomolgus monkey putamen after 45.0 mins; type: ADME, organism-based; settings: in vivo, 0.75 h; procedure, shortened: as §3
Cynomolgus monkey [10] = experiment: Ratio of uptake in thalamus to cerebellum of anesthetized cynomolgus monkey after 105 mins; type: ADME, organism-based; settings: in vivo, 1.75 h
Procedure, shortened: (§4)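 Baseline microPET (Concorde P4) in anesthetized cynomolgus monkey after injection of the [11C]-labelled tracer. Regional time-activity curves were taken, and each region's uptake was divided by cerebellum uptake (low-SERT reference) at 65, 85 and 105 min postinjection.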

Cynomolgus monkey [11] = experiment: Uptake in anesthetized cynomolgus monkey medulla after 65.0 mins; type: ADME, organism-based, Medulla of organ; settings: in vivo; procedure, shortened: as §1
Cynomolgus monkey [12] = experiment: Uptake in anesthetized cynomolgus monkey frontal after 65.0 mins; type: ADME, organism-based, Frontal cortex; settings: in vivo; procedure, shortened: as §1
Cynomolgus monkey [13] = experiment: Uptake in anesthetized cynomolgus monkey medulla after 15.5 mins; type: ADME, organism-based, Medulla of organ; settings: in vivo; procedure, shortened: as §1
Cynomolgus monkey [14] = experiment: Uptake in anesthetized cynomolgus monkey medulla after 3.5 mins; type: ADME, organism-based, Medulla of organ; settings: in vivo; procedure, shortened: as §1
Cynomolgus monkey [15] = experiment: Uptake in anesthetized cynomolgus monkey putamen after 85.0 mins; type: ADME, organism-based; settings: in vivo; procedure, shortened: as §3
Cynomolgus monkey [16] = experiment: Uptake in anesthetized cynomolgus monkey caudate after 2.5 mins; type: ADME, organism-based, Caudate nucleus; settings: in vivo; procedure, shortened: as §2
Cynomolgus monkey [17] = experiment: Uptake in anesthetized cynomolgus monkey medulla after 4.5 mins; type: ADME, organism-based, Medulla of organ; settings: in vivo, 0.075 h; procedure, shortened: as §1
Cynomolgus monkey [18] = experiment: Uptake in anesthetized cynomolgus monkey caudate after 0.5 mins; type: ADME, organism-based, Caudate nucleus; settings: in vivo; procedure, shortened: as §2
Cynomolgus monkey [19] = experiment: Uptake in anesthetized cynomolgus monkey putamen after 9.5 mins; type: ADME, organism-based; settings: in vivo; procedure, shortened: as §3
Cynomolgus monkey [20] = experiment: Uptake in anesthetized cynomolgus monkey putamen after 12.5 mins; type: ADME, organism-based; settings: in vivo; procedure, shortened: as §3
Cynomolgus monkey [21] = experiment: Uptake in anesthetized cynomolgus monkey midbrain after 15.5 mins; type: ADME, organism-based; settings: in vivo; procedure, shortened: as §1
Cynomolgus monkey [22] = experiment: Uptake in anesthetized cynomolgus monkey thalamus after 65.0 mins; type: ADME, organism-based; settings: in vivo; procedure, shortened: as §3
Cynomolgus monkey [23] = experiment: Uptake in anesthetized cynomolgus monkey occipital after 15.5 mins; type: ADME, organism-based, Macaca mulatta, Occipital cortex; settings: rhesus monkey, in vivo; procedure, shortened: as §1
Cynomolgus monkey [24] = experiment: Ratio of uptake in pons to cerebellum of anesthetized cynomolgus monkey after 85 mins; type: ADME, organism-based; settings: in vivo; procedure, shortened: as §4
Cynomolgus monkey [25] = experiment: Ratio of uptake in frontal to cerebellum of anesthetized cynomolgus monkey after 105 mins; type: ADME, organism-based; settings: in vivo, 1.75 h; procedure, shortened: as §4
Cynomolgus monkey [26] = experiment: Uptake in anesthetized cynomolgus monkey caudate after 35.0 mins; type: ADME, organism-based, Caudate nucleus; settings: in vivo; procedure, shortened: as §2
Cynomolgus monkey [27] = experiment: Uptake in anesthetized cynomolgus monkey putamen after 1.5 mins; type: ADME, organism-based; settings: in vivo, 0.025 h; procedure, shortened: as §3
Cynomolgus monkey [28] = experiment: Ratio of uptake in putamen to cerebellum of anesthetized cynomolgus monkey after 85 mins; type: ADME, organism-based; settings: in vivo; procedure, shortened: as §4
Cynomolgus monkey [29] = experiment: Uptake in anesthetized cynomolgus monkey occipital after 0.5 mins; type: ADME, organism-based, Occipital cortex; settings: in vivo; procedure, shortened: as §1
Cynomolgus monkey [30] = experiment: Uptake in anesthetized cynomolgus monkey frontal after 45.0 mins; type: ADME, organism-based, Frontal cortex; settings: in vivo, 0.75 h; procedure, shortened: as §1
Cynomolgus monkey [31] = experiment: Uptake in anesthetized cynomolgus monkey thalamus after 9.5 mins; type: ADME, organism-based; settings: in vivo; procedure, shortened: as §3
Cynomolgus monkey [32] = experiment: Uptake in anesthetized cynomolgus monkey frontal after 0.5 mins; type: ADME, organism-based, Frontal cortex; settings: in vivo; procedure, shortened: as §2
Cynomolgus monkey [33] = experiment: Uptake in anesthetized cynomolgus monkey putamen after 115.0 mins; type: ADME, organism-based; settings: in vivo; procedure, shortened: as §3
Cynomolgus monkey [34] = experiment: Uptake in anesthetized cynomolgus monkey pons after 15.5 mins; type: ADME, organism-based; settings: in vivo; procedure, shortened: as §3

**Q.** `[11CH3]OC(=O)[C@@H]1C2CCC(C[C@@H]1c1cccc(/C=C/I)c1)N2` (some centres undefined) was tested. Which Drug uptake (Cynomolgus monkey [1]) did it give?
**A.** 7.36

**Q.** What about the Drug uptake (Cynomolgus monkey [2]) of the same molecule?
**A.** 5.11

**Q.** What about the Drug uptake (Cynomolgus monkey [3]) of the same molecule?
**A.** 6.9

**Q.** And the Drug uptake (Cynomolgus monkey [4])?
**A.** 3.73

**Q.** What about the Drug uptake (Cynomolgus monkey [5]) of the same molecule?
**A.** 6.3

**Q.** And the Drug uptake (Cynomolgus monkey [6])?
**A.** 3.05

**Q.** And the Drug uptake (Cynomolgus monkey [7])?
**A.** 3.46

**Q.** And the Drug uptake (Cynomolgus monkey [8])?
**A.** 5.42

**Q.** What about the Drug uptake (Cynomolgus monkey [9]) of the same molecule?
**A.** 7.16

**Q.** And the Ratio (Cynomolgus monkey [10])?
**A.** 2.1

**Q.** What about the Drug uptake (Cynomolgus monkey [11]) of the same molecule?
**A.** 6.94

**Q.** And the Drug uptake (Cynomolgus monkey [12])?
**A.** 3.9

**Q.** What about the Drug uptake (Cynomolgus monkey [13]) of the same molecule?
**A.** 6.72

**Q.** What about the Drug uptake (Cynomolgus monkey [14]) of the same molecule?
**A.** 2.62

**Q.** What about the Drug uptake (Cynomolgus monkey [15]) of the same molecule?
**A.** 6.58

**Q.** What about the Drug uptake (Cynomolgus monkey [16]) of the same molecule?
**A.** 0.89

**Q.** And the Drug uptake (Cynomolgus monkey [17])?
**A.** 3.9

**Q.** What about the Drug uptake (Cynomolgus monkey [18]) of the same molecule?
**A.** 0.01

**Q.** And the Drug uptake (Cynomolgus monkey [19])?
**A.** 5.39

**Q.** And the Drug uptake (Cynomolgus monkey [20])?
**A.** 5.9

**Q.** What about the Drug uptake (Cynomolgus monkey [21]) of the same molecule?
**A.** 6.42

**Q.** And the Drug uptake (Cynomolgus monkey [22])?
**A.** 6.9

**Q.** What about the Drug uptake (Cynomolgus monkey [23]) of the same molecule?
**A.** 4.69

**Q.** What about the Ratio (Cynomolgus monkey [24]) of the same molecule?
**A.** 1.6

**Q.** What about the Ratio (Cynomolgus monkey [25]) of the same molecule?
**A.** 1.2

**Q.** What about the Drug uptake (Cynomolgus monkey [26]) of the same molecule?
**A.** 5.74

**Q.** What about the Drug uptake (Cynomolgus monkey [27]) of the same molecule?
**A.** 0.35

**Q.** What about the Ratio (Cynomolgus monkey [28]) of the same molecule?
**A.** 1.8

**Q.** And the Drug uptake (Cynomolgus monkey [29])?
**A.** 0.01

**Q.** What about the Drug uptake (Cynomolgus monkey [30]) of the same molecule?
**A.** 4.13

**Q.** And the Drug uptake (Cynomolgus monkey [31])?
**A.** 5.29

**Q.** What about the Drug uptake (Cynomolgus monkey [32]) of the same molecule?
**A.** 0.01

**Q.** And the Drug uptake (Cynomolgus monkey [33])?
**A.** 6.28

**Q.** What about the Drug uptake (Cynomolgus monkey [34]) of the same molecule?
**A.** 5.23
